Results taken from ChEMBL document CHEMBL3808334, “Synthesis and in vitro evaluation of novel triazine analogues as anticancer agents and their interaction studies with bovine serum albumin” (Eur J Med Chem, 2016).

Assays:
[1] = Growth inhibition of human Hs 578T cells assessed as cell growth at 10^-8 M incubated for 48 hrs by sulforhodamine B assay; format: functional; settings: read-out: Activity
[2] = Growth inhibition of human HCC2998 cells assessed as cell growth at 10^-6 M incubated for 48 hrs by sulforhodamine B assay; format: functional; settings: HCC 2998, 48 h, read-out: Activity
Outline: (§1)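 Cells seeded at 5,000–40,000/well according to doubling time and preincubated 24 h at 37 °C, 5% CO2. Time-zero plates were TCA-fixed. DMSO concentrate was diluted in medium with 50 µg/ml gentamicin to give five concentrations (10-fold or ½ log steps), then exposed 48 h. Cells were TCA-fixed, stained with 0.4% SRB and read at 515 nm. Percent growth was taken against time-zero and control; GI50, TGI and LC50 derived.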

[3] = Growth inhibition of human OVCAR8 cells assessed as cell growth at 10^-4 M incubated for 48 hrs by sulforhodamine B assay; format: functional; settings: OVCAR-8, 48 h, read-out: Activity
[4] = Growth inhibition of human OVCAR8 cells assessed as cell growth at 10 uM incubated for 48 hrs by sulforhodamine B assay; format: functional; settings: OVCAR-8, 48 h, read-out: Activity
[5] = test system: 786-0; assay: Growth inhibition of human 786-0 cells assessed as cell growth at 10 uM incubated for 48 hrs by sulforhodamine B assay; format: functional; settings: 786-0, 48 h, read-out: Activity
Outline: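 One-dose screen at 10 µM final. Cells are plated at 5,000–40,000 per well according to doubling time and preincubated 24 h at 37 °C, 5% CO₂. Compound (DMSO stock diluted in medium with 50 µg/ml gentamicin) is then added for 48 h. Growth percent is read by sulforhodamine B staining, absorbance at 515 nm.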

[6] = Growth inhibition of human SF539 cells assessed as cell growth at 10^-6 M incubated for 48 hrs by sulforhodamine B assay; format: functional; settings: SF-539, 48 h, read-out: Activity
[7] = Growth inhibition of human UACC62 cells incubated for 48 hrs by sulforhodamine B assay; format: functional; settings: UACC-62, 48 h
Outline: (§2)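 Cells were plated at 5,000–40,000 per well according to doubling time and preincubated 24 h at 37 °C in 5% CO2; time-zero plates were then TCA-fixed. Five concentrations (10-fold or ½-log dilutions, DMSO stock) were incubated 48 h. Cells were TCA-fixed, stained with 0.4% SRB and read at 515 nm. GI50 was taken where [(Ti−Tz)/(C−Tz)]×100 = 50.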

[8] = test system: ACHN; assay: Growth inhibition of human ACHN cells assessed as cell growth at 10^-8 M incubated for 48 hrs by sulforhodamine B assay; format: functional; settings: read-out: Activity
Outline: (§3)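 Five-dose assay: five concentrations from 10-fold or ½-log serial dilutions. Cells are plated at 5,000–40,000 per well according to doubling time, grown 24 h, then exposed 48 h at 37 °C, 5% CO₂. Fixed with cold 50% TCA (final addition) for 60 min at 4 °C and stained with 0.4% SRB in 1% acetic acid. Bound dye is solubilized in 10 mM Tris base and read at 515 nm. GI₅₀ is where [(Ti−Tz)/(C−Tz)]×100 = 50, with a time-zero plate as Tz.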

[9] = biological target: Albumin (Bos taurus, UniProt P02769); assay: Binding affinity to bovine serum albumin assessed as isoemissive point up to 20 uM by fluorescence spectroscopic analysis relative to control; format: ADME; settings: cattle, isolated protein
Outline: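 Fluorescence titration of 10 µM BSA in 0.1 M phosphate buffer pH 7.4 with compound at 0–20 µM, diluted from DMSO stocks. Excitation 280 nm, slit 10 nm, 1 cm quartz cell, 300 K. Changes in the 350 nm Trp emission, new bands near 370–373 nm and isoemissive points are read against BSA alone.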

[10] = Growth inhibition of human SF268 cells assessed as cell growth at 10^-8 M incubated for 48 hrs by sulforhodamine B assay; format: functional; settings: SF-268, 48 h, read-out: Activity
[11] = Growth inhibition of human prostate cancer cells incubated for 48 hrs by sulforhodamine B assay; format: functional; settings: Cancer cell lines; for CC50: read-out: LC50 (the source's name)
[12] = test system: M14; assay: Growth inhibition of human M14 cells assessed as cell growth at 10^-4 M incubated for 48 hrs by sulforhodamine B assay; format: functional; settings: M14, 48 h, read-out: Activity
[13] = test system: EKVX; assay: Growth inhibition of human EKVX cells incubated for 48 hrs by sulforhodamine B assay; format: functional; outline: as §1
[14] = test system: Malme-3M; assay: Growth inhibition of human MALME-3M cells assessed as cell growth at 10^-7 M incubated for 48 hrs by sulforhodamine B assay; format: functional; settings: read-out: Activity
[15] = Growth inhibition of human HOP62 cells incubated for 48 hrs by sulforhodamine B assay; format: functional; settings: HOP-62, 48 h; outline: as §1
[16] = Growth inhibition of human HCT15 cells assessed as cell growth at 10^-6 M incubated for 48 hrs by sulforhodamine B assay; format: functional; settings: HCT-15, 48 h, read-out: Activity; outline: as §1
[17] = test system: 786-0; assay: Growth inhibition of human 786-0 cells assessed as cell growth at 10^-4 M incubated for 48 hrs by sulforhodamine B assay; format: functional; settings: 786-0, 48 h, read-out: Activity; outline: as §3
[18] = Growth inhibition of human OVCAR5 cells assessed as cell growth at 10^-4 M incubated for 48 hrs by sulforhodamine B assay; format: functional; settings: OVCAR-5, 48 h, read-out: Activity
[19] = Growth inhibition of human HOP62 cells assessed as cell growth at 10^-7 M incubated for 48 hrs by sulforhodamine B assay; format: functional; settings: HOP-62, 48 h, read-out: Activity
[20] = Growth inhibition of human UACC62 cells assessed as cell growth at 10^-8 M incubated for 48 hrs by sulforhodamine B assay; format: functional; settings: UACC-62, 48 h, read-out: Activity
[21] = Growth inhibition of human PC3 cells incubated for 48 hrs by sulforhodamine B assay; format: functional; settings: PC-3, 48 h; outline: as §2
[22] = test system: A498; assay: Growth inhibition of human A498 cells assessed as cell growth at 10^-5 M incubated for 48 hrs by sulforhodamine B assay; format: functional; settings: A498, 48 h, read-out: Activity; outline: as §3
[23] = Growth inhibition of human OVCAR4 cells assessed as cell growth at 10^-4 M incubated for 48 hrs by sulforhodamine B assay; format: functional; settings: OVCAR-4, 48 h, read-out: Activity
[24] = Growth inhibition of human MOLT4 cells assessed as cell growth at 10^-6 M incubated for 48 hrs by sulforhodamine B assay; format: functional; settings: MOLT-4, 48 h, read-out: Activity
[25] = test system: MCF7; assay: Growth inhibition of human MCF7 cells assessed as cell growth at 10^-4 M incubated for 48 hrs by sulforhodamine B assay; format: functional; settings: MCF7, 48 h, read-out: Activity

Albumin, sequence (P02769 whole entry): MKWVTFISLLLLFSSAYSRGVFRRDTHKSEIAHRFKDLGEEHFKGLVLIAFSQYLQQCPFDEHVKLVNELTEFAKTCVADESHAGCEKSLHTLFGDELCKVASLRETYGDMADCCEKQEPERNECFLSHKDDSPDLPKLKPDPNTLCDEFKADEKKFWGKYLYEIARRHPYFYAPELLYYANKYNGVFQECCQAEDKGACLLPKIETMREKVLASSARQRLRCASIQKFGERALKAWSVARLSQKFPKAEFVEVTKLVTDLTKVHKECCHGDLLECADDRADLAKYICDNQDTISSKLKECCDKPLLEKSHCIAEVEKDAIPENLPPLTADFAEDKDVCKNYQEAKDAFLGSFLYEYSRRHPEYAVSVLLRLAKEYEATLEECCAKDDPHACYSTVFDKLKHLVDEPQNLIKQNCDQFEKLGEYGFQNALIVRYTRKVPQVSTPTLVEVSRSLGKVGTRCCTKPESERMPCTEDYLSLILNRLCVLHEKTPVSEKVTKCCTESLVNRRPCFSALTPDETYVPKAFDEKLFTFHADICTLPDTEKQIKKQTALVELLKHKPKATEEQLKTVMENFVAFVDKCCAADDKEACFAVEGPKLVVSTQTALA

c1ccc2[nH]c(-c3ccc(Nc4nc(N5CCCCC5)nc(N5CCOCC5)n4)cc3)nc2c1
growth at 0.01 µM [1]: 96%
growth at 1 µM [2]: 105%
growth at 100 µM [3]: -49%
growth at 10 µM [4]: 45.7%
growth at 10 µM [5]: -57.3%
growth at 1 µM [6]: 89%
GI50 ([7]; read-out: GI50): 1960 nM
TGI ([7]; read-out: TGI): 4320 nM
GI50 ([7]; read-out: pGI50 (converted)): 1950 nM
TGI ([7]; read-out: pTGI (converted)): 4370 nM
growth at 0.01 µM [8]: 101%
Activity [9]: 350 nm
growth at 0.01 µM [10]: 96%
GI50 [11]: 3670 nM
TGI [11]: 9130 nM
CC50 [11]: > 100000 nM
growth at 100 µM [12]: -70%
GI50 ([13]; read-out: GI50): 2680 nM
LC50 ([13]; read-out: LC50): > 100000 nM
TGI ([13]; read-out: TGI): > 100000 nM
GI50 ([13]; read-out: pGI50 (converted)): 2690 nM
LC50 ([13]; read-out: pLC50 (converted)): > 100000 nM
TGI ([13]; read-out: pTGI (converted)): > 100000 nM
growth at 0.1 µM [14]: 85%
GI50 ([15]; read-out: GI50): 1920 nM
LC50 ([15]; read-out: LC50): 9730 nM
TGI ([15]; read-out: TGI): 4320 nM
GI50 ([15]; read-out: pGI50 (converted)): 1910 nM
LC50 ([15]; read-out: pLC50 (converted)): 9770 nM
TGI ([15]; read-out: pTGI (converted)): 4370 nM
growth at 1 µM [16]: 87%
growth at 100 µM [17]: -87%
growth at 100 µM [18]: -18%
growth at 0.1 µM [19]: 96%
growth at 0.01 µM [20]: 96%
GI50 ([21]; read-out: GI50): 3050 nM
CC50 ([21]; read-out: LC50 (the source's name)): > 100000 nM
TGI ([21]; read-out: TGI): 9130 nM
GI50 ([21]; read-out: pGI50 (converted)): 3020 nM
CC50 ([21]; read-out: pLC50 (the source's name) (converted)): > 100000 nM
TGI ([21]; read-out: pTGI (converted)): 9120 nM
growth at 10 µM [22]: -51%
growth at 100 µM [23]: -32%
growth at 1 µM [24]: 97%
growth at 100 µM [25]: -5%

Clc1ccc(-c2nc(Nc3ccc(-c4nc5ccccc5[nH]4)cc3)nc(N3CCOCC3)n2)cc1
growth at 0.01 µM [1]: 90%
growth at 1 µM [2]: 15%
growth at 100 µM [3]: -79%
growth at 10 µM [4]: -73.8%
growth at 10 µM [5]: -94.5%
growth at 1 µM [6]: 31%
GI50 ([7]; read-out: GI50): 196 nM
TGI ([7]; read-out: TGI): 432 nM
GI50 ([7]; read-out: pGI50 (converted)): 195 nM
TGI ([7]; read-out: pTGI (converted)): 437 nM
growth at 0.01 µM [8]: 95%
Activity [9]: 349 nm
growth at 0.01 µM [10]: 98%
GI50 [11]: 410 nM
TGI [11]: 1490 nM
CC50 [11]: 4330 nM
growth at 100 µM [12]: -35%
GI50 ([13]; read-out: GI50): 1140 nM
TGI ([13]; read-out: TGI): 2630 nM
GI50 ([13]; read-out: pGI50 (converted)): 1150 nM
TGI ([13]; read-out: pTGI (converted)): 2630 nM
growth at 0.1 µM [14]: 101%
GI50 ([15]; read-out: GI50): 1400 nM
TGI ([15]; read-out: TGI): 3040 nM
GI50 ([15]; read-out: pGI50 (converted)): 1410 nM
TGI ([15]; read-out: pTGI (converted)): 3020 nM
growth at 1 µM [16]: -57%
growth at 100 µM [17]: -21%
growth at 100 µM [18]: -16%
growth at 0.1 µM [19]: 93%
growth at 0.01 µM [20]: 94%
GI50 ([21]; read-out: GI50): 376 nM
TGI ([21]; read-out: TGI): 1330 nM
GI50 ([21]; read-out: pGI50 (converted)): 380 nM
TGI ([21]; read-out: pTGI (converted)): 1320 nM
growth at 10 µM [22]: -83%
growth at 100 µM [23]: -51%
growth at 1 µM [24]: -29%
growth at 100 µM [25]: -17%
